Laboratory results from ChEMBL document CHEMBL1143707, “7-Arylpiperazinylalkyl and 7-tetrahydroisoquinolinylalkyl derivatives of 8-alkoxy-purine-2,6-dione and some of their purine-2,6,8-trione analogs as 5-HT(1A), 5-HT(2A), and 5-HT(7) serotonin receptor ligands” (Bioorg Med Chem, 2007).

Key:
[1] = biological target: T1, 5-hydroxytryptamine receptor 1A (Rattus norvegicus, UniProt P19327); assay: Displacement of [3H]8-OH-DPAT from rat brain 5HT1A receptor
T1 sequence (P19327 whole entry): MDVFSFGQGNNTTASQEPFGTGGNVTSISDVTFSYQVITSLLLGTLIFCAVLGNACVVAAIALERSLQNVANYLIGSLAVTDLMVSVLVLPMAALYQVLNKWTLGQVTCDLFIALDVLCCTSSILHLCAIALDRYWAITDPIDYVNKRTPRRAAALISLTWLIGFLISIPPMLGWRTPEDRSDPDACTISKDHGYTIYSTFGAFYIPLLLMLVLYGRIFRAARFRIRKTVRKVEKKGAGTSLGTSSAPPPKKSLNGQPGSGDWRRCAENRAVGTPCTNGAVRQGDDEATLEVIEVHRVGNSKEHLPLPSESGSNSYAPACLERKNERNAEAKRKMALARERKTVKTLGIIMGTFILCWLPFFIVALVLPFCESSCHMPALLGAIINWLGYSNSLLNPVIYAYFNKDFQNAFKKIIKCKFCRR
How it was run: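 Rat hippocampal membranes; 1 nM [3H]-8-OH-DPAT; nonspecific binding with 10 μM 5-HT; 8–10 competitor concentrations in triplicate, ≥3 experiments; GF/B filtration, ice-cold buffer washes, scintillation counting; Ki by nonlinear regression with Cheng–Prusoff.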

[2] = biological target: 5-hydroxytryptamine receptor 2A (Rattus norvegicus, UniProt P14842); assay: Displacement of [3H]ketanserin from rat brain 5HT2A receptor
Chain of 5-hydroxytryptamine receptor 2A (P14842 whole entry): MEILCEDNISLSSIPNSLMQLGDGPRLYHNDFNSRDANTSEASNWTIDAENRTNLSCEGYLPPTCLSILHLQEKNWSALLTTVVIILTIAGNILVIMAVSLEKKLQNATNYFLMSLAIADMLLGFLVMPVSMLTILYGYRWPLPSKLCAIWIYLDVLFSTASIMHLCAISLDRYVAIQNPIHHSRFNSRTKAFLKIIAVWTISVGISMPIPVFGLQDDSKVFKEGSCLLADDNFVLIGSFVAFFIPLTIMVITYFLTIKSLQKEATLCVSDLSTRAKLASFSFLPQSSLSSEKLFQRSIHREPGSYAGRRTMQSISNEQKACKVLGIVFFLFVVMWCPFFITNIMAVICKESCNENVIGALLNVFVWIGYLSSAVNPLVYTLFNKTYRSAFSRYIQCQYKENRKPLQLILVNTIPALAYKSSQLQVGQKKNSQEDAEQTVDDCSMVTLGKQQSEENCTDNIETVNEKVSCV
How it was run: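 Rat brain membranes; 0.6 nM [3H]-ketanserin; nonspecific binding with 1 μM methysergide; 8–10 competitor concentrations in triplicate, ≥3 experiments; GF/B filtration, scintillation counting; Ki via Cheng–Prusoff.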

[3] = biological target: 5-hydroxytryptamine receptor 7 (Rattus norvegicus, UniProt P32305); assay: Displacement of [3H]5CT from 5HT7 receptor in Wistar rat hyphalamic membrane; type: cell membranes
Chain of 5-hydroxytryptamine receptor 7 (P32305 whole entry): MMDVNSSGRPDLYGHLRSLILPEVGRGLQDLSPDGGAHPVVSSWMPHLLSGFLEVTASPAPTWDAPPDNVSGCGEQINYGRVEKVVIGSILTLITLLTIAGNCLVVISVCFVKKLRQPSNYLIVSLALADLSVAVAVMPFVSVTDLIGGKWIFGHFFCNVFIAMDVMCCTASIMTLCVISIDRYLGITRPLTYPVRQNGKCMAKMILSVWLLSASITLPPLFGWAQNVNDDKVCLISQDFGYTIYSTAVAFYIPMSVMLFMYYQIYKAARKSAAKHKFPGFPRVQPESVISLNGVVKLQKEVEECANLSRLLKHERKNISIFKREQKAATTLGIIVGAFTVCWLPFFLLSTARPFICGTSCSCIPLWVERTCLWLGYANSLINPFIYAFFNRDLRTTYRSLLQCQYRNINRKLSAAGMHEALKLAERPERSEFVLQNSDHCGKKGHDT

CCCOc1nc2c(c(=O)n(C)c(=O)n2C)n1CCCN1CCc2ccccc2C1
Ki [1]: 1010 nM | Ki [2]: 2610 nM | Ki [3]: 4400 nM

CCOc1nc2c(c(=O)n(C)c(=O)n2C)n1CCCCN1CCc2ccccc2C1
Ki [1]: 430 nM | Ki [2]: 1930 nM | Ki [3]: 83 nM

Cn1c(=O)c2c([nH]c(=O)n2CCCN2CCN(c3ccccc3)CC2)n(C)c1=O
Ki [1]: 4210 nM | Ki [2]: 230 nM | Ki [3]: 13900 nM

Cn1c(=O)c2c([nH]c(=O)n2CCCCN2CCN(c3ccccc3)CC2)n(C)c1=O
Ki [1]: 1500 nM | Ki [2]: 560 nM | Ki [3]: 1820 nM

Cn1c(=O)c2c([nH]c(=O)n2CCCCN2CCN(c3cccc(Cl)c3)CC2)n(C)c1=O
Ki [1]: 260 nM | Ki [2]: 60 nM | Ki [3]: 3670 nM

CCOc1nc2c(c(=O)n(C)c(=O)n2C)n1CCCN1CCN(c2cccc(Cl)c2)CC1
Ki [1]: 190 nM | Ki [2]: 23 nM | Ki [3]: 130 nM

CCCOc1nc2c(c(=O)n(C)c(=O)n2C)n1CCCN1CCN(c2ccccc2OC)CC1
Ki [1]: 314 nM | Ki [2]: 540 nM | Ki [3]: 328 nM

CCCOc1nc2c(c(=O)n(C)c(=O)n2C)n1CCCN1CCN(c2cccc(Cl)c2)CC1
Ki [1]: 288 nM | Ki [2]: 25 nM | Ki [3]: 267 nM

CCOc1nc2c(c(=O)n(C)c(=O)n2C)n1CCCCN1CCN(c2ccccc2)CC1
Ki [1]: 67 nM | Ki [2]: 131 nM | Ki [3]: 197 nM

CCCOc1nc2c(c(=O)n(C)c(=O)n2C)n1CCCCN1CCN(c2ccccc2)CC1
Ki [1]: 130 nM | Ki [2]: 57 nM | Ki [3]: 680 nM

CCOc1nc2c(c(=O)n(C)c(=O)n2C)n1CCCN1CCN(c2ccccc2)CC1
Ki [1]: 1300 nM | Ki [2]: 176 nM | Ki [3]: 477 nM

CCOc1nc2c(c(=O)n(C)c(=O)n2C)n1CCCCN1CCN(c2cccc(Cl)c2)CC1
Ki [1]: 12 nM | Ki [2]: 15 nM | Ki [3]: 51 nM

CCOc1nc2c(c(=O)n(C)c(=O)n2C)n1CCCN1CCc2ccccc2C1
Ki [1]: 1070 nM | Ki [2]: 590 nM | Ki [3]: 5750 nM

CCOc1nc2c(c(=O)n(C)c(=O)n2C)n1CCCN1CCN(c2ccccc2OC)CC1
Ki [1]: 83 nM | Ki [2]: 980 nM | Ki [3]: 410 nM

CCCOc1nc2c(c(=O)n(C)c(=O)n2C)n1CCCN1CCN(c2ccccc2)CC1
Ki [1]: 800 nM | Ki [2]: 51 nM | Ki [3]: 980 nM

Cn1c(=O)c2c([nH]c(=O)n2CCCN2CCc3ccccc3C2)n(C)c1=O
Ki [1]: 6320 nM | Ki [2]: 7960 nM | Ki [3]: 16500 nM

CCCOc1nc2c(c(=O)n(C)c(=O)n2C)n1CCCCN1CCc2ccccc2C1
Ki [1]: 332 nM | Ki [2]: 920 nM | Ki [3]: 57 nM

Cn1c(=O)c2c([nH]c(=O)n2CCCN2CCN(c3cccc(Cl)c3)CC2)n(C)c1=O
Ki [1]: 1110 nM | Ki [2]: 58 nM | Ki [3]: 1880 nM

CCCOc1nc2c(c(=O)n(C)c(=O)n2C)n1CCCCN1CCN(c2ccccc2OC)CC1
Ki [1]: 19 nM | Ki [2]: 150 nM | Ki [3]: 160 nM
